Laboratory results: ChEMBL document CHEMBL3992547, “Antimicrobial activity of rhodanine-3-acetic acid derivatives” (Bioorg Med Chem, 2017)
Calls of active or inactive are those of the source.

Tests used:
Staphylococcus aureus [1] = assay: Antibacterial activity against Staphylococcus aureus CCM 4516/08 incubated for 48 hrs under dark condition by microdilution broth assay; format: functional; details: CCM 4516/08, 48 h
How it was run: (§1)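 Broth microdilution per M07-A07, modified, in Mueller-Hinton broth adjusted to pH 7.4 (±0.2). Inoculum is prepared in sterile water to McFarland 0.5 (1.5 × 10⁸ CFU/mL). Plates are incubated in the dark at 35 °C in humid air. MIC is read after 24 and 48 h as at least 95% growth reduction versus control (IC₉₅).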

Mycobacterium kansasii [2] = assay: Antimycobacterial activity against Mycobacterium kansasii isolate 6509/96 after 21 days by micromethod; format: functional; details: isolate 6509/96, 504 h
[3] = Solubility of the compound in Sula's semisynthetic medium up to 1 mM; format: physicochemical
Mycobacterium avium [4] = assay: Antimycobacterial activity against Mycobacterium avium 330/88 measured after 14 days by micromethod; format: functional; details: 330/88, 336 h
Mycobacterium avium [5] = assay: Antimycobacterial activity against Mycobacterium avium 330/88 measured after 21 days by micromethod; format: functional; details: 330/88, 504 h
Mycobacterium kansasii [6] = assay: Antimycobacterial activity against Mycobacterium kansasii isolate 235/80 after 21 days by micromethod; format: functional; details: isolate 235/80, 504 h
Mycobacterium kansasii [7] = assay: Antimycobacterial activity against Mycobacterium kansasii isolate 235/80 after 7 days by micromethod; format: functional; details: isolate 235/80, 168 h
[8] = system: Mycobacterium tuberculosis; assay: Antimycobacterial activity against Mycobacterium tuberculosis H37Rv 331/88 measured after 21 days by micromethod; format: functional; details: H37Rv 331/88, 504 h
[9] = system: Staphylococcus epidermidis; assay: Antibacterial activity against Staphylococcus epidermidis H 6966/08 incubated for 24 hrs under dark condition by microdilution broth assay; format: functional; details: H 6966/08, 24 h; how it was run: as §1
Staphylococcus aureus [10] = assay: Antibacterial activity against methicillin-resistant Staphylococcus aureus H 5996/08 incubated for 24 hrs under dark condition by microdilution broth assay; format: functional; details: H 5996/08, 24 h
How it was run: (§2)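 Microdilution broth method modified per M07-A07, in Mueller-Hinton broth adjusted to pH 7.4 (±0.2). Inoculum made in sterile water to 0.5 McFarland (1.5 × 10⁸ CFU/mL). Plates incubated in the dark at 35 °C in a humid atmosphere, with reads at 24 and 48 h. MIC taken as at least 95% growth reduction (IC₉₅) versus control.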

Klebsiella pneumoniae [11] = assay: Antibacterial activity against Klebsiella pneumoniae D 11750/08 up to 500 uM incubated for 24 to 48 hrs under dark condition by microdilution broth assay; format: functional; how it was run: as §1
Enterococcus [12] = assay: Antibacterial activity against Enterococcus sp. J 14365/08 incubated for 24 hrs under dark condition by microdilution broth assay; details: J 14365/08, 24 h
Lichtheimia corymbifera = assay: Antifungal activity against Absidia corymbifera 272 after 24 to 48 hrs hrs by microdilution broth assay; format: functional
How it was run: (§3)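 Broth microdilution per CLSI M27-A3 and M38-A2 in RPMI 1640 with glutamine, buffered to pH 7.0 with MOPS. Compounds are diluted in DMSO. Final inoculum is 5 × 10³ CFU/mL for yeasts and 0.5–5 × 10⁴ CFU/mL for moulds. Plates are incubated in the dark at 35 °C in humid air and read visually and/or at 540 nm after 24 and 48 h. MIC is ≥80% growth reduction (IC₈₀) for yeasts and ≥50% (IC₅₀) for filamentous fungi.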

Escherichia coli [13] = assay: Antibacterial activity against Escherichia coli CCM 4517 incubated for 24 hrs under dark condition by microdilution broth assay; format: functional; details: CCM 4517, 24 h; how it was run: as §1
Enterococcus [14] = assay: Antibacterial activity against Enterococcus sp. J 14365/08 incubated for 48 hrs under dark condition by microdilution broth assay; details: J 14365/08, 48 h
Staphylococcus aureus [15] = assay: Antibacterial activity against Staphylococcus aureus CCM 4516/08 incubated for 24 hrs under dark condition by microdilution broth assay; format: functional; details: CCM 4516/08, 24 h; how it was run: as §1
Staphylococcus aureus [16] = assay: Antibacterial activity against methicillin-resistant Staphylococcus aureus H 5996/08 incubated for 48 hrs under dark condition by microdilution broth assay; format: functional; details: H 5996/08, 48 h; how it was run: as §2
[17] = system: Mycobacterium tuberculosis; assay: Antimycobacterial activity against Mycobacterium tuberculosis H37Rv 331/88 measured after 14 days by micromethod; format: functional; details: H37Rv 331/88, 336 h
Mycobacterium kansasii [18] = assay: Antimycobacterial activity against Mycobacterium kansasii isolate 6509/96 after 14 days by micromethod; format: functional; details: isolate 6509/96, 336 h
Escherichia coli [19] = assay: Antibacterial activity against Escherichia coli CCM 4517 incubated for 48 hrs under dark condition by microdilution broth assay; format: functional; details: CCM 4517, 48 h; how it was run: as §1
Klebsiella pneumoniae [20] = assay: Antibacterial activity against ESBL positive Klebsiella pneumoniae J 14368/08 up to 500 uM incubated for 24 to 48 hrs under dark condition by microdilution broth assay; format: functional; how it was run: as §1
Mycobacterium kansasii [21] = assay: Antimycobacterial activity against Mycobacterium kansasii isolate 235/80 after 14 days by micromethod; format: functional; details: isolate 235/80, 336 h
Mycobacterium kansasii [22] = assay: Antimycobacterial activity against Mycobacterium kansasii isolate 6509/96 after 7 days by micromethod; format: functional; details: isolate 6509/96, 168 h
Pichia kudriavzevii = assay: Antifungal activity against Candida krusei E28 after 24 to 48 hrs hrs by microdilution broth assay; format: functional; how it was run: as §3
Pseudomonas aeruginosa = assay: Antibacterial activity against Pseudomonas aeruginosa CCM 1961 up to 500 uM incubated for 24 to 48 hrs under dark condition by microdilution broth assay; format: functional; how it was run: as §1
[23] = system: Staphylococcus epidermidis; assay: Antibacterial activity against Staphylococcus epidermidis H 6966/08 incubated for 48 hrs under dark condition by microdilution broth assay; format: functional; details: H 6966/08, 48 h; how it was run: as §1

O=C(O)CN1C(=O)/C(=C/c2cc(Br)ccc2O)SC1=S
32 µM: MIC [17]
Soluble: solubility [3]
inactive: Activity (Klebsiella pneumoniae [11]) | Activity (Lichtheimia corymbifera) | Activity (Klebsiella pneumoniae [20]) | Activity (Pichia kudriavzevii) | Activity (Pseudomonas aeruginosa)
125 µM: MIC95 (Staphylococcus aureus [10]) | MIC95 (Staphylococcus aureus [16]) | MIC (Mycobacterium kansasii [18])
250 µM: MIC95 (Staphylococcus aureus [1]) | MIC (Mycobacterium kansasii [2]) | MIC95 (Staphylococcus aureus [15])
62.5 µM: MIC (Mycobacterium avium [4]) | MIC (Mycobacterium avium [5]) | MIC (Mycobacterium kansasii [6]) | MIC (Mycobacterium kansasii [7]) | MIC [8] | MIC95 [9] | MIC (Mycobacterium kansasii [21]) | MIC (Mycobacterium kansasii [22]) | MIC95 [23]
500 µM: MIC95 (Enterococcus [12]) | MIC95 (Escherichia coli [13]) | MIC95 (Enterococcus [14]) | MIC95 (Escherichia coli [19])

O=C(CN1C(=O)CSC1=S)Oc1ccccc1
Soluble: solubility [3]
inactive: Activity (Klebsiella pneumoniae [11]) | Activity (Lichtheimia corymbifera) | Activity (Klebsiella pneumoniae [20]) | Activity (Pichia kudriavzevii) | Activity (Pseudomonas aeruginosa)
125 µM: MIC95 (Enterococcus [12])
> 125 µM: MIC95 (Staphylococcus aureus [1]) | MIC95 [9] | MIC95 (Staphylococcus aureus [10]) | MIC95 (Escherichia coli [13]) | MIC95 (Enterococcus [14]) | MIC95 (Staphylococcus aureus [15]) | MIC95 (Staphylococcus aureus [16]) | MIC95 (Escherichia coli [19]) | MIC95 [23]
1000 µM: MIC (Mycobacterium kansasii [2]) | MIC (Mycobacterium avium [4]) | MIC (Mycobacterium avium [5]) | MIC (Mycobacterium kansasii [6]) | MIC [8] | MIC [17] | MIC (Mycobacterium kansasii [18]) | MIC (Mycobacterium kansasii [21])
500 µM: MIC (Mycobacterium kansasii [7]) | MIC (Mycobacterium kansasii [22])

COc1ccc(OC(=O)CN2C(=O)CSC2=S)cc1
1000 µM: MIC (Mycobacterium kansasii [2]) | MIC (Mycobacterium avium [4]) | MIC (Mycobacterium avium [5]) | MIC (Mycobacterium kansasii [6]) | MIC (Mycobacterium kansasii [7]) | MIC [8] | MIC [17] | MIC (Mycobacterium kansasii [18]) | MIC (Mycobacterium kansasii [21]) | MIC (Mycobacterium kansasii [22])
> 500 µM: MIC95 (Staphylococcus aureus [1]) | MIC95 (Staphylococcus aureus [10]) | MIC95 (Escherichia coli [13]) | MIC95 (Enterococcus [14]) | MIC95 (Staphylococcus aureus [15]) | MIC95 (Staphylococcus aureus [16]) | MIC95 (Escherichia coli [19]) | MIC95 [23]
inactive: Activity (Klebsiella pneumoniae [11]) | Activity (Lichtheimia corymbifera) | Activity (Klebsiella pneumoniae [20]) | Activity (Pichia kudriavzevii) | Activity (Pseudomonas aeruginosa)
500 µM: MIC95 [9] | MIC95 (Enterococcus [12])
Soluble: solubility [3]
